Test results published in ChEMBL document CHEMBL4689842, “EUbOPEN Chemogenomics Library wave 1” (2021).
Where “and” joins values, the source holds several entries; their conditions need not be identical. Identical values can stand only once.

System: U2OS
Experiment: Multiplex assay against U2OS
Assay type: toxicity, cell-based
Conditions: human
Summary of the method: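 Live cells were stained at seeding with Hoechst33342, BioTracker Green Microtubule Cytoskeleton Dye, MitoTracker Red and Annexin V Alexa Fluor 680, then imaged on a CQ1 microscope at 37°C and 5% CO2 after compound addition. CellPathfinder machine-learning gating split cells into Hoechst high-intensity objects or normal cells. Normal cells were split into healthy, pyknosed or fragmented nuclei, and pyknosed cells into mitotic or apoptotic. Tubulin, mitochondrial-mass and membrane-permeability phenotypes are per cents of healthy-nucleus cells.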

[1] = 12 h, 1 µM, compound concentration 1 uM, replicate 1
[2] = 12 h, 1 µM, compound concentration 1 uM, replicate 2
[3] = 24 h, 1 µM, compound concentration 1 uM, replicate 1
[4] = 24 h, 1 µM, compound concentration 1 uM, replicate 2
[5] = 12 h, 10 µM, compound concentration 10 uM, replicate 1
[6] = 12 h, 10 µM, compound concentration 10 uM, replicate 2
[7] = 24 h, 10 µM, compound concentration 10 uM, replicate 1
[8] = 24 h, 10 µM, compound concentration 10 uM, replicate 2

## CC(C)C(=O)Nc1n[nH]c2cc(-c3cccc(NS(=O)(=O)C4CC4)c3)ccc12
[1]
  Population Apoptotic (%): 33% and 20%
  Population Fragmented Nuclei (%): 8% and 3%
  Population Healthy Nuclei (%): 88% and 86%
  Population Membrane Permeable-Phenotype (%): 18% and 12%
  Population Mitochondria Different-Phenotype (%): 22% and 20%
  Population Mitotic Cells (%): 66% and 80%
  Population Normal (%): 98% and 95%
  Population Pyknosed Nuclei (%): 3% and 9%
  Population Tubulin-Different-Phenotype (%): 21% and 32%
  Total Cell Count: 108 and 215
[2]
  Population Apoptotic (%): 25% and 16%
  Population Fragmented Nuclei (%): 11%
  Population Healthy Nuclei (%): 82% and 92%
  Population Hoechst High Intensity Objects (%): 12% and 6%
  Population Membrane Permeable-Phenotype (%): 21% and 10%
  Population Mitochondria Different-Phenotype (%): 42% and 28%
  Population Mitotic Cells (%): 75% and 83%
  Population Normal (%): 87% and 94%
  Population Pyknosed Nuclei (%): 5% and 4%
  Population Tubulin-Different-Phenotype (%): 26% and 18%
  Total Cell Count: 122 and 78
[3]
  Population Apoptotic (%): 27% and 25%
  Population Fragmented Nuclei (%): 5% and 2%
  Population Healthy Nuclei (%): 90% and 89%
  Population Hoechst High Intensity Objects (%): 2% and 3%
  Population Membrane Permeable-Phenotype (%): 12% and 10%
  Population Mitochondria Different-Phenotype (%): 17% and 24%
  Population Mitotic Cells (%): 72% and 75%
  Population Normal (%): 97% and 96%
  Population Pyknosed Nuclei (%): 4% and 8%
  Population Tubulin-Different-Phenotype (%): 23% and 38%
  Total Cell Count: 152 and 246
[4]
  Population Apoptotic (%): 18% and 21%
  Population Fragmented Nuclei (%): 4% and 3%
  Population Healthy Nuclei (%): 82% and 88%
  Population Hoechst High Intensity Objects (%): 8% and 4%
  Population Mitochondria Different-Phenotype (%): 41% and 31%
  Population Mitotic Cells (%): 81% and 78%
  Population Normal (%): 91% and 95%
  Population Pyknosed Nuclei (%): 12% and 7%
  Population Tubulin-Different-Phenotype (%): 35%
  Total Cell Count: 144 and 96

## Cc1sc2c(c1C)C(c1ccc(Cl)cc1)=N[C@@H](CC(=O)OC(C)(C)C)c1nnc(C)n1-2
[5]
  Population Apoptotic (%): 41% and 34%
  Population Fragmented Nuclei (%): 12%
  Population Healthy Nuclei (%): 67% and 58%
  Population Hoechst High Intensity Objects (%): 5% and 6%
  Population Membrane Permeable-Phenotype (%): 21% and 12%
  Population Mitochondria Different-Phenotype (%): 17% and 22%
  Population Mitotic Cells (%): 58% and 65%
  Population Normal (%): 94% and 93%
  Population Pyknosed Nuclei (%): 19% and 20%
  Population Tubulin-Different-Phenotype (%): 17% and 24%
  Total Cell Count: 1986
[6]
  Population Apoptotic (%): 28% and 14%
  Population Fragmented Nuclei (%): 29% and 21%
  Population Healthy Nuclei (%): 55% and 62%
  Population Hoechst High Intensity Objects (%): 13% and 12%
  Population Membrane Permeable-Phenotype (%): 14%
  Population Mitochondria Different-Phenotype (%): 28% and 33%
  Population Mitotic Cells (%): 71% and 85%
  Population Normal (%): 86% and 87%
  Population Pyknosed Nuclei (%): 15% and 16%
  Population Tubulin-Different-Phenotype (%): 36% and 27%
[7]
  Population Apoptotic (%): 88%
  Population Fragmented Nuclei (%): 16% and 20%
  Population Healthy Nuclei (%): 58%
  Population Hoechst High Intensity Objects (%): 5% and 6%
  Population Membrane Permeable-Phenotype (%): 27% and 23%
  Population Mitochondria Different-Phenotype (%): 19% and 29%
  Population Mitotic Cells (%): 12%
  Population Normal (%): 94% and 93%
  Population Pyknosed Nuclei (%): 24% and 20%
  Population Tubulin-Different-Phenotype (%): 30% and 40%
[8]
  Population Apoptotic (%): 76% and 64%
  Population Fragmented Nuclei (%): 30% and 25%
  Population Healthy Nuclei (%): 53% and 52%
  Population Hoechst High Intensity Objects (%): 11% and 12%
  Population Membrane Permeable-Phenotype (%): 20% and 18%
  Population Mitochondria Different-Phenotype (%): 30% and 23%
  Population Mitotic Cells (%): 23% and 35%
  Population Normal (%): 88%
  Population Pyknosed Nuclei (%): 15% and 22%
  Population Tubulin-Different-Phenotype (%): 52% and 34%

## Cc1nc(Nc2n[nH]c3c2CN(C(=O)N[C@H](CN(C)C)c2ccccc2)C3(C)C)c2sccc2n1 [PF-03758309]
[1]
  Population Apoptotic (%): 47%
  Population Fragmented Nuclei (%): 9%
  Population Healthy Nuclei (%): 79%
  Population Hoechst High Intensity Objects (%): 2%
  Population Membrane Permeable-Phenotype (%): 9%
  Population Mitochondria Different-Phenotype (%): 21%
  Population Mitotic Cells (%): 52%
  Population Normal (%): 97%
  Population Pyknosed Nuclei (%): 11%
  Population Tubulin-Different-Phenotype (%): 21%
  Total Cell Count: 234
[2]
  Population Apoptotic (%): 20%
  Population Fragmented Nuclei (%): 10%
  Population Healthy Nuclei (%): 78%
  Population Hoechst High Intensity Objects (%): 15%
  Population Membrane Permeable-Phenotype (%): 5%
  Population Mitochondria Different-Phenotype (%): 18%
  Population Mitotic Cells (%): 80%
  Population Normal (%): 84%
  Population Pyknosed Nuclei (%): 10%
  Population Tubulin-Different-Phenotype (%): 24%
  Total Cell Count: 118
[5]
  Population Apoptotic (%): 53%
  Population Fragmented Nuclei (%): 16%
  Population Healthy Nuclei (%): 54%
  Population Hoechst High Intensity Objects (%): 3%
  Population Membrane Permeable-Phenotype (%): 18%
  Population Mitochondria Different-Phenotype (%): 37%
  Population Mitotic Cells (%): 46%
  Population Normal (%): 97%
  Population Pyknosed Nuclei (%): 28%
  Population Tubulin-Different-Phenotype (%): 75%
  Total Cell Count: 173
[6]
  Population Apoptotic (%): 75%
  Population Fragmented Nuclei (%): 20%
  Population Healthy Nuclei (%): 63%
  Population Hoechst High Intensity Objects (%): 18%
  Population Membrane Permeable-Phenotype (%): 12%
  Population Mitochondria Different-Phenotype (%): 59%
  Population Mitotic Cells (%): 25%
  Population Normal (%): 81%
  Population Pyknosed Nuclei (%): 16%
  Population Tubulin-Different-Phenotype (%): 85%
  Total Cell Count: 112
[3]
  Population Apoptotic (%): 58%
  Population Fragmented Nuclei (%): 11%
  Population Healthy Nuclei (%): 80%
  Population Hoechst High Intensity Objects (%): 3%
  Population Membrane Permeable-Phenotype (%): 17%
  Population Mitochondria Different-Phenotype (%): 19%
  Population Mitotic Cells (%): 41%
  Population Normal (%): 96%
  Population Pyknosed Nuclei (%): 8%
  Population Tubulin-Different-Phenotype (%): 25%
  Total Cell Count: 292
[4]
  Population Apoptotic (%): 38%
  Population Fragmented Nuclei (%): 16%
  Population Healthy Nuclei (%): 71%
  Population Hoechst High Intensity Objects (%): 13%
  Population Membrane Permeable-Phenotype (%): 12%
  Population Mitochondria Different-Phenotype (%): 29%
  Population Mitotic Cells (%): 61%
  Population Normal (%): 86%
  Population Pyknosed Nuclei (%): 12%
  Population Tubulin-Different-Phenotype (%): 33%
  Total Cell Count: 121
[7]
  Population Apoptotic (%): 78%
  Population Fragmented Nuclei (%): 25%
  Population Healthy Nuclei (%): 38%
  Population Hoechst High Intensity Objects (%): 12%
  Population Membrane Permeable-Phenotype (%): 44%
  Population Mitochondria Different-Phenotype (%): 64%
  Population Mitotic Cells (%): 21%
  Population Normal (%): 88%
  Population Pyknosed Nuclei (%): 36%
  Population Tubulin-Different-Phenotype (%): 88%
  Total Cell Count: 202
[8]
  Population Apoptotic (%): 85%
  Population Fragmented Nuclei (%): 19%
  Population Healthy Nuclei (%): 50%
  Population Hoechst High Intensity Objects (%): 25%
  Population Membrane Permeable-Phenotype (%): 38%
  Population Mitochondria Different-Phenotype (%): 82%
  Population Mitotic Cells (%): 14%
  Population Normal (%): 74%
  Population Pyknosed Nuclei (%): 30%
  Population Tubulin-Different-Phenotype (%): 82%
  Total Cell Count: 121
